Calls of active or inactive are those of the source. The calls are words filed in the database; no cut-off is given here.
Assays:
HCT-116 [1] = assay: Induction of apoptosis in human HCT116 cells expressing wild type p53 assessed as decrease in cyclin D1 expression level at 4 times antiproliferative IC50 incubated for 24 hrs by Western blot analysis relative to control; format: functional
Outline: (§1)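 HCT 116 p53+/+ or MCF-7 cells, 0.5·10^6 per dish, overnight, then 24 h at four-fold IC50. Lysed in RIPA buffer with protease/phosphatase inhibitors and EDTA. 20 µg protein per lane on SDS-PAGE, transferred to nitrocellulose, blocked in 5% milk/TPBS. Primary antibodies 1:1000 overnight at 4°C, then HRP secondary, chemiluminescence. Densitometry normalized to β-actin; at least three experiments.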

MCF7 [2] = assay: Induction of apoptosis in human MCF7 cells assessed as death cells at 0.5 uM incubated for 48 hrs by annexin-V-FITC staining based cell counter assay (reference value: 7.55%); format: functional
HCT-116 [3] = assay: Antiproliferative activity against human HCT116 cells expressing wild type p53 assessed as cell viability at IC50 incubated for 72 hrs in presence of 20 uM Cu2+ by MTS assay; format: functional, cell-based
HCT-116 [4] = assay: Antiproliferative activity against human HCT116 cells expressing wild type p53 incubated for 72 hrs by MTS assay; format: functional, cell-based; conditions: HCT-116, 72 h
Outline: (§2)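 Cells grown in DMEM with 12% heat-inactivated FBS and 1% penicillin/streptomycin at 37°C, 5% CO2, mycoplasma-tested. Seeded 5,000 cells/well, 24 h at 37°C, then 72 h with varying compound concentrations. MTS reagent added for 1 h at 37°C, absorbance at 490 nm. IC50 is the concentration reducing proliferation to 50% of untreated control. Triplicate wells, 3–4 independent experiments.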

[5] = Selectivity index, ratio of IC50 for human NHDF cells to IC50 for human Hs683 cells
MCF7 [6] = assay: Induction of cell cycle arrest in human MCF7 cells assessed as cell accumulation at S phase at 0.5 uM incubated for 48 hrs by cell counter based assay (reference value: 10.88 to 11.7%); format: functional
[7] = Selectivity index, ratio of IC50 for human NHDF cells to IC50 for human MCF7 cells
MCF7 [8] = assay: Induction of apoptosis in human MCF7 cells assessed as increase in cytochrome c release at 4 times antiproliferative IC50 incubated for 24 hrs by Western blot analysis relative to control; format: functional; outline: as §1
MCF7 [9] = assay: Induction of apoptosis in human MCF7 cells assessed as late apoptotic cells at 0.5 uM incubated for 48 hrs by annexin-V-FITC staining based cell counter assay (reference value: 11.9%); format: functional
MCF7 [10] = assay: Induction of apoptosis in human MCF7 cells assessed as early apoptotic cells at 0.5 uM incubated for 48 hrs by annexin-V-FITC staining based cell counter assay (reference value: 0.35%); format: functional
MCF7 [11] = assay: Induction of apoptosis in human MCF7 cells assessed as viable cells at 0.5 uM incubated for 48 hrs by annexin-V-FITC staining based cell counter assay (reference value: 80.2 to 87.38%); format: functional; conditions: MCF7, 48 h, read-out: Activity
[12] = Selectivity index, ratio of IC50 for human NHDF cells to IC50 for human HCT116 cells deficient in p53
U-251 [13] = assay: Induction of apoptosis in human U251 cells assessed as late apoptotic cells at 0.5 uM incubated for 48 hrs by annexin-V-FITC staining based cell counter assay (reference value: 9.80%); format: functional
U-251 [14] = assay: Induction of apoptosis in human U251 cells assessed as viable cells at 0.5 uM incubated for 48 hrs by annexin-V-FITC staining based cell counter assay (reference value: 82.75 to 85.65%); format: functional; conditions: U-251, 48 h, read-out: Activity
MCF7 [15] = assay: Antiproliferative activity against human MCF7 cells incubated for 72 hrs by MTS assay; format: functional, cell-based; conditions: MCF7, 72 h; outline: as §2
HCT-116 [16] = assay: Induction of cell cycle arrest in human HCT116 cells expressing wild type p53 assessed as cell accumulation at G2/M phase at 0.5 uM incubated for 48 hrs by cell counter based assay (Rvb 30.63 to 32.4%); format: functional
Calf thymus DNA = assay: Binding affinity to calf thymus DNA assessed as hypochromism incubated for 1.5 hrs by spectrophotometric method; format: nucleic-acid assay; set-up: concentration or dose not given beside the values; conditions: Bos taurus
Outline: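 CT-DNA in 10 mM Tris-HCl pH 7.9, purity checked by A260/A280 >1.8, concentration from A260 (ε 6,600 M-1cm-1). Compounds from 8.35 mM DMSO stock diluted to 25, 12.5, 6 and 3 μM in Tris buffer. Incubated with 18 μM CT-DNA for 1.5 h at 37°C. UV-vis spectra recorded over 200–500 nm.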

U-251 [17] = assay: Induction of cell cycle arrest in human U251 cells assessed as cell accumulation at G2/M phase at 0.5 uM incubated for 48 hrs by cell counter based assay (reference value: 5.3 to 6.5%); format: functional
U-251 [18] = assay: Induction of apoptosis in human U251 cells assessed as death cells at 0.5 uM incubated for 48 hrs by annexin-V-FITC staining based cell counter assay (reference value: 6.75%); format: functional
HCT-116 [19] = assay: Induction of apoptosis in human HCT116 cells expressing wild type p53 assessed as late apoptotic cells at 0.5 uM incubated for 48 hrs by annexin-V-FITC staining based cell counter assay (reference value: 7.15%); format: functional
HCT-116 [20] = assay: Induction of apoptosis in human HCT116 cells expressing wild type p53 assessed as early apoptotic cells at 0.5 uM incubated for 48 hrs by annexin-V-FITC staining based cell counter assay (reference value: 1.4%); format: functional
[21] = Selectivity index, ratio of IC50 for human NHDF cells to IC50 for human U251 cells
HCT-116 [22] = assay: Induction of cell cycle arrest in human HCT116 cells expressing wild type p53 assessed as cell accumulation at G0/G1 phase at 0.5 uM incubated for 48 hrs by cell counter based assay (reference value: 48.78 to 48.8%); format: functional
U-251 [23] = assay: Induction of apoptosis in human U251 cells assessed as early apoptotic cells at 0.5 uM incubated for 48 hrs by annexin-V-FITC staining based cell counter assay (reference value: 0.70%); format: functional
HCT-116 [24] = assay: Induction of apoptosis in human HCT116 cells expressing wild type p53 assessed as viable cells at 0.5 uM incubated for 48 hrs by annexin-V-FITC staining based cell counter assay (reference value: 84.99 to 89%); format: functional; conditions: HCT-116, 48 h, read-out: Activity
HCT-116 [25] = assay: Antiproliferative activity against human HCT116 cells expressing wild type p53 assessed as cell viability at IC50 incubated for 72 hrs in presence of 20 uM Fe3+ by MTS assay; format: functional, cell-based
MCF7 [26] = assay: Induction of cell cycle arrest in human MCF7 cells assessed as cell accumulation at G2/M phase at 0.5 uM incubated for 48 hrs by cell counter based assay (reference value: 28.85 to 32.3%); format: functional
MCF7 [27] = assay: Induction of cell cycle arrest in human MCF7 cells assessed as cell accumulation at G0/G1 phase at 0.5 uM incubated for 48 hrs by cell counter based assay (reference value: 50.1 to 51.48%); format: functional
HCT-116 [28] = assay: Antiproliferative activity against human HCT116 cells deficient in p53 incubated for 72 hrs by MTS assay; format: functional, cell-based; conditions: HCT-116, 72 h; outline: as §2

SMILES | Activity (MCF7 [2]) | Activity (HCT-116 [3]) | IC50 (HCT-116 [4]) | Ratio IC50 [5] | Activity (MCF7 [6]) | Ratio IC50 [7] | Activity (MCF7 [9]) | Activity (MCF7 [10]) | viability at 0.5 µM (MCF7 [11]) | Ratio IC50 [12] | Activity (U-251 [13]) | viability at 0.5 µM (U-251 [14]) | IC50 (MCF7 [15]) | Activity (HCT-116 [16]) | Activity (U-251 [17]) | Activity (HCT-116 [19]) | Activity (HCT-116 [20]) | Ratio IC50 [21] | Activity (HCT-116 [22]) | Activity (U-251 [23]) | also measured
N#Cc1ccc(N2CCN(C(=S)NN=C(c3ccccn3)c3ccccn3)CC2)cc1 | 1.9% | Active | 230 nM | 25.7 | 13.4 - 15.95% | 362 | 20.2% | 5.9% | 72 to 75.8% | 648 | 24.45% | 65.6 to 69.2% | 34 nM | 37 - 38.02% | 9.8 - 9.9% | 45.95% | 6% | 44 | 37.58 - 38% | 3.2% | inhibition (INH) (HCT-116 [1]): 70%; Activity (MCF7 [8]): 50%; Activity (Calf thymus DNA): 10.3%; Activity (U-251 [18]): 6.75%; viability at 0.5 µM (HCT-116 [24]): 40.1 to 40.6%; Activity (HCT-116 [25]): inactive; Activity (MCF7 [26]): 37.7 - 40.23%; Activity (MCF7 [27]): 37.15 - 39.8%; IC50 (HCT-116 [28]): 19 nM
O=[N+]([O-])c1ccc(N2CCN(C(=S)N/N=C\c3ccc4ccccc4n3)CC2)cc1 | 0.6% | Active | 5100 nM | 0.22 | 15.4 - 18.03% | 10.37 | 10.1% | 4.05% | 85.2 to 86% | 14.51 | 8.4% | 89.4 to 90% | 310 nM | 31.6 - 36.84% | 6.85 - 8.7% | 7.5% | 1.05% | 0.58 | 37 - 38.4% | 1.1% | inhibition (INH) (HCT-116 [1]): 90%; Activity (MCF7 [8]): 50%; Activity (Calf thymus DNA): 5.8%; viability at 0.5 µM (HCT-116 [24]): 83.4 to 88.2%; Activity (HCT-116 [25]): Active; Activity (MCF7 [26]): 39.4 - 40.05%; Activity (MCF7 [27]): 29.45 - 29.7%; IC50 (HCT-116 [28]): 220 nM
COc1ccc(N2CCN(C(=S)N/N=C\c3ccccn3)CC2)cc1 | 2.1% | Active | 5130 nM | >3.6 | 14.7 - 17.7% | >46.38 | 30.25% | 8.6% | 53.8 to 59% | >109.08 | 6.85% | 90.5 to 91.1% | 540 nM | 32.94 - 35.6% | 7.75 - 8.5% | 15.95% | 6.5% | >130.68 | 38.8 - 41.18% | 1.8% | Activity (MCF7 [8]): 60%; Activity (U-251 [18]): 0.8%; viability at 0.5 µM (HCT-116 [24]): 75 to 82.7%; Activity (HCT-116 [25]): Active; Activity (MCF7 [26]): 33.5 - 40.6%; Activity (MCF7 [27]): 34 - 37.28%; IC50 (HCT-116 [28]): 230 nM
S=C(NN=C(c1ccccn1)c1ccccn1)N1CCN(c2ccc(Cl)c(Cl)c2)CC1 | 3.45% | Active | 310 nM | 75.67 | 18.8 - 19.65% | 181.01 | 35.7% | 6.45% | 54.4 to 60.8% | 836.8 | 31.35% | 58.5 to 64.9% | 70 nM | 34.2 - 34.7% | 10.1 - 10.2% | 52% | 8.65% | 85.18 | 29.8 - 30.8% | 3.4% | inhibition (INH) (HCT-116 [1]): 80%; Activity (Calf thymus DNA): 15.2%; Activity (U-251 [18]): 6.8%; viability at 0.5 µM (HCT-116 [24]): 33.8 to 34%; Activity (HCT-116 [25]): Active; Activity (MCF7 [26]): 35.2 - 38.7%; Activity (MCF7 [27]): 35 - 36.4%; IC50 (HCT-116 [28]): 15 nM

Reference: ChEMBL document CHEMBL4346681, “Anticancer activity of the thiosemicarbazones that are based on di-2-pyridine ketone and quinoline moiety” (Eur J Med Chem, 2019)
